The source made the active and inactive calls. No cut-off for these calls is given here.
Legend:
[1] = biological target: Phosphatidylinositol 4,5-bisphosphate 3-kinase catalytic subunit alpha isoform (Homo sapiens, UniProt P42336); experiment: Inhibition of GST-GRP1-fused PI3Kalpha by microtiter plate based fluorescence polarization assay
[2] = biological target: Phosphatidylinositol 4,5-bisphosphate 3-kinase catalytic subunit gamma isoform (Homo sapiens, UniProt P48736); experiment: Inhibition of GST-GRP1-fused PI3Kgamma by microtiter plate based fluorescence polarization assay
Outline: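 Fluorescence polarization assay monitoring PIP3 production by PI3K p110α or p110γ. IC50 values are the means of two experiments, SD ±10%.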

PC-3 = experiment: Antiproliferative activity against human PC3 cells; type: functional, cell-based
Outline: (§1)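 Growth densities of Caco-2 (colorectal), LoVo (colon) and PC3MM2 (prostate) adenocarcinoma cultures monitored after compound exposure to measure proliferation.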

LoVo = experiment: Antiproliferative activity against human LoVo cells; type: functional, cell-based; outline: as §1
Caco-2 = experiment: Antiproliferative activity against human Caco-2 cells; type: functional, cell-based; outline: as §1
[3] = biological target: Serine/threonine-protein kinase mTOR (Homo sapiens, UniProt P42345); experiment: Inhibition of human TOR in HEK293 cells by DELFIA; type: cell-based
Outline: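 DELFIA-format assay detecting phosphorylated His6-S6K substrate. IC50 values are the means of two experiments, SD ±10%.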

[4] = Selectivity ratio of IC50 for PI3Kgamma to IC50 for PI3Kalpha
[5] = Selectivity ratio of IC50 for human TOR to IC50 for PI3Kalpha
MDA-MB-361 = experiment: Inhibition of PI3K in human MDA-MB-361 cells assessed as reduction of phosphorylated Akt (T308) level at 3 to 30 uM after 4 hrs by immunoblotting; type: cell-based
Outline: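 MDA-361 breast adenocarcinoma cells were treated in growth media for 4 h with the indicated doses, with a DMSO control. Lysates were immunoblotted for phospho-Akt T308, and for cleaved PARP as an apoptosis marker.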

Chain of Phosphatidylinositol 4,5-bisphosphate 3-kinase catalytic subunit alpha isoform (P42336 whole entry, the tested form may be a part, canonical isoform): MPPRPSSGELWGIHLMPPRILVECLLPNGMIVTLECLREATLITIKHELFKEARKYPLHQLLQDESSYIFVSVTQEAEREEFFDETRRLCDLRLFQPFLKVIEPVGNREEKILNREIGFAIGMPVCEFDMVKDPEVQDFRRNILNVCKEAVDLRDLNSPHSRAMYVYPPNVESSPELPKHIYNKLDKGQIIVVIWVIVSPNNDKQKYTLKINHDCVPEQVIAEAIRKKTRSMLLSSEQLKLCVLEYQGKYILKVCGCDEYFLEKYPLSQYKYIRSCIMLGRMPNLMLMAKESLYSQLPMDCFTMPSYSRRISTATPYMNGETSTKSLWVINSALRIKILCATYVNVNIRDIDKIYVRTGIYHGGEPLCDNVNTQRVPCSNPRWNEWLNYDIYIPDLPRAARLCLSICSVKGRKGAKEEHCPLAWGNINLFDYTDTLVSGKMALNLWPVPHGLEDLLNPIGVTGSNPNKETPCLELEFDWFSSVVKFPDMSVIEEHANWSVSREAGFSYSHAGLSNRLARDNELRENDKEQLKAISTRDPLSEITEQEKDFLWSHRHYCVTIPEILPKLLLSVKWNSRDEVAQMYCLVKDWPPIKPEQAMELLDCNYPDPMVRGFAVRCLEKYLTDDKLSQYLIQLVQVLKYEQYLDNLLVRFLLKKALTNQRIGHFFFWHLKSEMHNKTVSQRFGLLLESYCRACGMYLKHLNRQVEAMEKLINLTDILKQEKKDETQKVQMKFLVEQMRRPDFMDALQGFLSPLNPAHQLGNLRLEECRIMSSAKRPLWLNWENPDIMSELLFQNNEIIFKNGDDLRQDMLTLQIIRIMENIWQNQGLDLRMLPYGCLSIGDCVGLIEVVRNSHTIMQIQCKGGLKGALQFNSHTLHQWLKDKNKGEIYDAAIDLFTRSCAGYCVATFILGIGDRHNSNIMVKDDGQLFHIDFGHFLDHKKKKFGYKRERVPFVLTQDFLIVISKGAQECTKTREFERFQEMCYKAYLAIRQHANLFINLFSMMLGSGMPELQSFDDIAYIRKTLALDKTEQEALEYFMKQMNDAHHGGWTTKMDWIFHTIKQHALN
Chain of Phosphatidylinositol 4,5-bisphosphate 3-kinase catalytic subunit gamma isoform (P48736 whole entry, the tested form may be a part, canonical isoform): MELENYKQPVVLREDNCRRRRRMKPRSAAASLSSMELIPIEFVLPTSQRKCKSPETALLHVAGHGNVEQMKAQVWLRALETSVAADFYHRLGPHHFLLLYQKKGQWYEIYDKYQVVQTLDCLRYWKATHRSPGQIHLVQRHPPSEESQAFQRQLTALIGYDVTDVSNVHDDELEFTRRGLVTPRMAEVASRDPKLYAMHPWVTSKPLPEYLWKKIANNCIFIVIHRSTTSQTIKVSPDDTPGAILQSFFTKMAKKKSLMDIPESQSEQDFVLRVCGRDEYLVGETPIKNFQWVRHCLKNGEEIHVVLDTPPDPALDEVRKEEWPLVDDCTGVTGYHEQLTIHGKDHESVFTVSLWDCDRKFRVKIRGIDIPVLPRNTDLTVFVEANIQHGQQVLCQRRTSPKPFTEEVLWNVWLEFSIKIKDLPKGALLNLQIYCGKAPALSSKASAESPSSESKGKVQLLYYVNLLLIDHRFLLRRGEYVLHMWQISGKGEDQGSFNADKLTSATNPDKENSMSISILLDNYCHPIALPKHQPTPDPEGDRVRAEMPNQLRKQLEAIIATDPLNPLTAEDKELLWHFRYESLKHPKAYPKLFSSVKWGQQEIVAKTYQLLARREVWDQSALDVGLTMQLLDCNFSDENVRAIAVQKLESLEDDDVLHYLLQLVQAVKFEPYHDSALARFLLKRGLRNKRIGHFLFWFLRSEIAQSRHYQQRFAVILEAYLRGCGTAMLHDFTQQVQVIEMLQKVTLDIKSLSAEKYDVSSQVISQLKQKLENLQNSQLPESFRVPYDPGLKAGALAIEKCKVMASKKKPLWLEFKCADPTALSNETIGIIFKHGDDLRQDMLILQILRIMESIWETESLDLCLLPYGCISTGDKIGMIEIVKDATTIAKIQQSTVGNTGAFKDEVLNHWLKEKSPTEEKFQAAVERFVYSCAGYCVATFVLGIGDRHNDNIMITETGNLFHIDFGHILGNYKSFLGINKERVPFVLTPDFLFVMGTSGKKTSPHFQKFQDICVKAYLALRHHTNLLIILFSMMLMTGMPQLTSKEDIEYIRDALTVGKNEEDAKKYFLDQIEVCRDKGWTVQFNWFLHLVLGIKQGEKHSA

Row | Compound | IC50 [1] [nM] | IC50 [2] [µM] | IC50 (PC-3) [nM] | IC50 (LoVo) [nM] | IC50 (Caco-2) [µM] | IC50 [3] [nM] | Ratio IC50 [4] | Ratio IC50 [5] | inhibition (MDA-MB-361)
1 | Oc1ccc(-c2nc(N3CCOCC3)c3nc[nH]c3n2)cc1 | 2540 | 8.56 | – | – | – | – | – | – | –
2 | Oc1ccccc1-c1nc(N2CCOCC2)c2nc[nH]c2n1 | 667 | 5.14 | > 10000 | 7310 | > 10 | – | – | – | –
3 | Oc1cccc(-c2nc(N3CCCCC3)c3nc[nH]c3n2)c1 | 3770 | 10.3 | – | – | – | – | – | – | –
4 | Oc1cccc(-c2nc(N3CCOCC3)c3nc[nH]c3n2)c1 | 232 | – | – | – | – | 2380 | – | – | –
5 | N#Cc1cccc(-c2nc(N3CCOCC3)c3nc[nH]c3n2)c1 | 2910 | 8.3 | – | – | – | – | – | – | –
6 | Oc1cccc(-c2nc(N3CCOCC3)c3cnn(C4CCNCC4)c3n2)c1 | – | 0.993 | 922 | 1580 | 5.58 | – | – | – | –
7 | NC(=O)c1ccc(-c2nc(N3CCOCC3)c3nc[nH]c3n2)cc1 | 6700 | 10 | – | – | – | – | – | – | –
8 | Oc1cccc(-c2nc(N3CCOCC3)c3ncn(C4CCNCC4)c3n2)c1 | 65 | 0.131 | 1520 | 2020 | 4.04 | 870 | – | – | –
9 | OCc1cccc(-c2nc(N3CCOCC3)c3ncn(C4CCNCC4)c3n2)c1 | 58 | – | 2360 | 1870 | 4.5 | – | 11 | > 100 | –
10 | c1nc2c(N3CCOCC3)nc(-c3ccc4c(c3)OCCO4)nc2[nH]1 | 3480 | 7.58 | – | – | – | – | – | – | –
11 | CS(=O)(=O)Nc1cccc(-c2nc(N3CCOCC3)c3nc[nH]c3n2)c1 | 4380 | 7.91 | – | – | – | – | – | – | –
12 | OCc1ccc(-c2nc(N3CCOCC3)c3nc[nH]c3n2)cc1 | 2890 | 7.97 | – | – | – | – | – | – | –
13 | c1nc2c(N3CCOCC3)nc(-c3ccoc3)nc2[nH]1 | 3790 | 11 | – | – | – | – | – | – | –
14 | OCc1cccc(-c2nc(N3CCOCC3)c3cnn(C4CCN(Cc5ccccc5)CC4)c3n2)c1 | 25 | 0.975 | 345 | 511 | 1.34 | 90 | – | – | –
15 | c1nc2c(N3CCOCC3)nc(-c3ccc4c(c3)OCO4)nc2[nH]1 | 1210 | 6.91 | – | – | – | – | – | – | –
16 | OCc1cccc(-c2nc(N3CCOCC3)c3ncn(CC4CCN(Cc5ccccc5)CC4)c3n2)c1 | 248 | 1.65 | 9270 | 3080 | 5.79 | – | – | – | –
17 | Oc1cccc(-c2nc(N3CCOCC3)c3ncn(C4CCN(Cc5ccccc5)CC4)c3n2)c1 | 80 | 10.8 | 1110 | 1950 | > 10 | – | – | – | –
18 | c1cc2ccc(-c3nc(N4CCOCC4)c4nc[nH]c4n3)cc2[nH]1 | 2330 | 7.37 | – | – | – | 150 | – | – | –
19 | CS(=O)(=O)c1ccc(-c2nc(N3CCOCC3)c3nc[nH]c3n2)cc1 | 1760 | 5.83 | – | – | – | – | – | – | –
20 | CS(=O)(=O)c1cccc(-c2nc(N3CCOCC3)c3nc[nH]c3n2)c1 | 3900 | 7.91 | – | – | – | – | – | – | –
21 | OCc1cccc(-c2nc(N3CCOCC3)c3ncn(C4CCN(Cc5ccccc5)CC4)c3n2)c1 | – | – | 1280 | 1050 | 5.17 | 691 | – | – | Active
22 | Oc1cccc(-c2nc(N3CCOCC3)c3ncn(CC4CCN(Cc5ccccc5)CC4)c3n2)c1 | 199 | 2.38 | 7350 | 3510 | 6.49 | – | – | – | –
23 | c1csc(-c2nc(N3CCOCC3)c3nc[nH]c3n2)c1 | 640 | 6.74 | > 10000 | > 10000 | > 10 | – | – | – | –
24 | Oc1cccc(-c2nc(N3CCOCC3)c3cnn(C4CCN(Cc5ccccc5)CC4)c3n2)c1 | – | 2.37 | 940 | 1610 | 5.97 | 83 | – | – | –
25 | c1nc2c(N3CCOCC3)nc(-c3ccsc3)nc2[nH]1 | 2380 | 8 | – | – | – | – | – | – | –
